This is an account of results in ChEMBL document CHEMBL1141892, “Syntheses and properties of the major hydroxy metabolites in humans of blonanserin AD-5423, a novel antipsychotic agent” (Bioorg Med Chem Lett, 2005).

One experiment has as its target D(2) dopamine receptor (Homo sapiens, UniProt P14416). The experiment in a line: In vitro binding affinity against recombinant human dopamine receptor D2L […]. The essentials: (§1)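 Affinities are Ki values (nM) at human D2L and human 5-HT2A receptors, reported as mean ± SEM of three independent experiments.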
A general note: Liver microsomes are a subcellular fraction often used to study metabolism.

The target in experiment [1] is 5-hydroxytryptamine receptor 2A (Homo sapiens, UniProt P28223). Put plainly: In vitro binding affinity against recombinant human 5-hydroxytryptamine 2A receptor […]. Summed up:
as §1

Sequence of D(2) dopamine receptor (P14416 whole entry): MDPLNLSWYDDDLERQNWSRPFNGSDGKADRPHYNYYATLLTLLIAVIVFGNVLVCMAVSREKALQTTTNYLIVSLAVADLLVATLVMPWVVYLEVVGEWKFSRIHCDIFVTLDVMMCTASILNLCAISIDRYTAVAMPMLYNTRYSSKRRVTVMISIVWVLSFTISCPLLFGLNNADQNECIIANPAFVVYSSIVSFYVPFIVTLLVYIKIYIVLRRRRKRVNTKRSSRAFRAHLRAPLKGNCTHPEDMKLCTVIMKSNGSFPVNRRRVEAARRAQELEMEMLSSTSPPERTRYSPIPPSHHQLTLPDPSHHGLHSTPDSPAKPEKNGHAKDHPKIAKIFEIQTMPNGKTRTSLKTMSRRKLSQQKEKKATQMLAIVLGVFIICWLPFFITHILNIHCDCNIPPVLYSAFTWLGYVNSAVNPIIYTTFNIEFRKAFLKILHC
Sequence of 5-hydroxytryptamine receptor 2A (P28223 whole entry): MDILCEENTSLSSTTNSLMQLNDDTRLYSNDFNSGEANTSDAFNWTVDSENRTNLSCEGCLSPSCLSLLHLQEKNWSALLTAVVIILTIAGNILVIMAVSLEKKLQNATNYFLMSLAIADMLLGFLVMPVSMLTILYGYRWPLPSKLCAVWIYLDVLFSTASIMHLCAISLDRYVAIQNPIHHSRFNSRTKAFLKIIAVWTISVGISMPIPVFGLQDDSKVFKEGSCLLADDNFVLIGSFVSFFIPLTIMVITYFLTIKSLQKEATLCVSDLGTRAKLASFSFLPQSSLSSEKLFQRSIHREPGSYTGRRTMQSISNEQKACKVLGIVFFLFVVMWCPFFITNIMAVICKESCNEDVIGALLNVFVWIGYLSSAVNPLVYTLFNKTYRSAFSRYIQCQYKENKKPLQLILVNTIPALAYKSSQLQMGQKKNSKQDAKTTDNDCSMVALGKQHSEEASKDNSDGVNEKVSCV

What is called Ki is a measure of affinity in units of concentration, obtained from inhibition or displacement. With `CCN1CCN(c2cc(-c3ccc(F)cc3)c3c(n2)CCC[C@@H](O)CC3)CC1`, the values for the Ki (at D(2) dopamine receptor; in experiment [1]) were 6.2 nM and 14.7 nM, respectively.

For `CCN1CCN(c2cc(-c3ccc(F)cc3)c3c(n2)CC[C@@H](O)CCC3)CC1`, the inhibition constant Ki on D(2) dopamine receptor stood at 11.9 nM; in experiment [1], 17.9 nM.

With `CCN1CCN(c2cc(-c3ccc(F)cc3)c3c(n2)CCCCCC3)CC1` [BLONANSERIN], the Ki worked out at 0.14 nM on D(2) dopamine receptor and 0.81 nM in experiment [1].

`CCN1CCN(c2cc(-c3ccc(F)cc3)c3c(n2)CC[C@H](O)CCC3)CC1`: the results for the Ki (on D(2) dopamine receptor; in experiment [1]) were 3.6 nM and 9.67 nM, respectively.

As for `CCN1CCN(c2cc(-c3ccc(F)cc3)c3c(n2)CCC[C@H](O)CC3)CC1`, the Ki was determined as 21.2 nM at D(2) dopamine receptor and 18.5 nM in experiment [1].
